Data set [1] can be described thus: Metabolic stability in mouse liver microsomes. The class given is in vitro ADME. To be noted: 1 µM, scaled from in vitro clearance. The gist of the method:
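Mouse liver microsomes were incubated in duplicate with test compound (final 1 µM, <0.1% DMSO) in 50 mM phosphate pH 7.4 at 37 °C for 1 h, with and without an NADPH regenerating system. Samples were taken at 0, 10, 20, 30, 45 and 60 min, quenched with ACN/MeOH (2:1) plus internal standard and analysed by LC-MS/MS. t1/2 came from non-linear regression; Clint was derived from it and normalized to protein. Scaling used 52.5 mg protein/g liver, 85.7 g liver/kg and LBF 131 mL min−1 kg−1.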

Data set [2] has as its system P-glycoprotein (human MDR1). Put plainly: Permeability on MDCKII-hMDR1 cell monolayers. To be noted: dog, MDCK-MDR1, pH 7.4. The class given is in vitro ADME, canine. The gist of the method: (§1)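 MDCKII cells overexpressing human MDR1 were seeded on 96-well inserts (0.25 × 10^6 cells per mL) and grown 3 days to confluence. Monolayers were equilibrated 30 min in DPBS pH 7.4 with 1% DMSO. Test compound (10 µM) with lucifer yellow (100 µM, integrity marker) was applied apical-to-basolateral and basolateral-to-apical for 60 min at 37 °C with agitation. Both compartments, plus donor at start, were quantified by LC-MS/MS.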

Data set [3] concerns MDCKII-hMDR1 cell monolayers. The data set is described as follows: Permeability on MDCKII-hMDR1 cell monolayers. In kind it is in vitro ADME, canine. To be noted: MDCKII-hMDR1. The gist of the method:
as §1

Data set [4] deals with human tumor cell lines (Capan-1, HCT-116, LN-229, NCI-H460, DND-41, HL-60, K562, Z-138). The data set is described as follows: Antiproliferative assays, panel of human tumor cell lines. The class given is cell-based. The method, boiled down: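 Cells from ATCC (DND-41 from DSMZ) were grown in medium with 10% FBS in 384-well plates. Adherent lines were plated overnight first: Capan-1 at 500 and HCT-116, NCI-H460 and LN-229 at 1500 cells/well. Suspension lines were seeded onto compound: HL-60, K-562 and Z-138 at 2500 and DND-41 at 5500 cells/well. Seven concentrations, 100–0.006 µM, from DMSO stocks, 72 h. […] At least two independent experiments.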

Data set [5] deals with Bcl-2. To be noted: read-out: IC50 (Bcl-2); PDB 6QGK, CHEMBL4438456; cited from earlier work.

Each structure is given as a SMILES string.

Here are results for nine compounds from paper PMC12709234 (RSC Advances, 2025).

Consider `FC(F)(F)c1cc(OCc2cc(-c3ccccc3)no2)c2ccccc2n1` [Compound 7a, 3-Phenyl-5-(((2-(trifluoromethyl)quinolin-4-yl)oxy)methyl)isoxazole], for which the “% LBF predicted in vivo hepatic clearance” value (shortened to “% LBF predicted”) in data set [1] is 74 % LBF. In data set [2], this compound registered an apparent permeability from apical to basolateral (Papp A→B) at 60 min, 10 µM below 0.1 ×10⁻⁶ cm/s and a Papp B→A at 60 min, 10 µM of 0.1 ×10⁻⁶ cm/s. The Permeability classification entry in data set [3] was “low to moderate”.
`FC(F)(F)c1cc(OCc2cc(-c3ccccn3)no2)c2ccccc2n1` [Compound 7b, 3-(Pyridin-2-yl)-5-(((2-(trifluoromethyl)quinolin-4-yl)oxy)methyl)isoxazole]: in data set [1], the “% LBF predicted” value is recorded as 87 % LBF. For the same compound, in data set [2], the Papp A→B at 60 min, 10 µM was 6.5 ×10⁻⁶ cm/s; the Papp B→A at 60 min, 10 µM was determined as 4.6 ×10⁻⁶ cm/s; the efflux ratio at 60 min, 10 µM was 0.7. In data set [3], the Efflux classification result is given as “low” and the Permeability classification entry is recorded as “low to moderate”. Besides, the “antiproliferative activity (in words)” value in data set [4] (all evaluated human tumor cell lines) is “did not exhibit any antiproliferative effects”.
As for `c1ccc(-c2cc(CNc3cccc4cccnc34)on2)cc1` [Compound 8a, 3-Phenyl-5-((quinolin-8-yl-azaneyl)methyl)isoxazole], the “% LBF predicted” value in data set [1] was above 97 % LBF. In addition, the apical-to-basolateral permeability (Papp A→B) at 60 min, 10 µM in data set [2] turned out to be 1.7 ×10⁻⁶ cm/s. In addition, in data set [3], the Permeability classification result is “low to moderate”.
In the case of `c1ccc(-c2cc(CNc3cccc4cccnc34)on2)nc1` [Compound 8b, N-((3-(Pyridin-2-yl)isoxazol-5-yl)methyl)quinolin-8-amine], the “% LBF predicted” value in data set [1] is listed as 96 % LBF. Besides, in data set [2], the Papp A→B at 60 min, 10 µM was determined as 17.2 ×10⁻⁶ cm/s; the apparent permeability from basolateral to apical (Papp B→A) at 60 min, 10 µM came to 27.8 ×10⁻⁶ cm/s; the apparent permeability coefficient (Papp) at 60 min, 10 µM was above 10 ×10⁻⁶ cm/s; the efflux ratio at 60 min, 10 µM worked out at 1.6. In data set [3], the Efflux classification result was “low” and the Permeability classification result was “High”.
In data set [2], `FC(F)(F)c1ccc(-c2cc(CNc3cccc4cccnc34)on2)cc1` [Compound 8c, N-((3-(4-(Trifluoromethyl)phenyl)isoxazol-5-yl)methyl)quinolin-8-amine] had a Papp A→B at 60 min, 10 µM below 0.1 ×10⁻⁶ cm/s and an apparent permeability from basolateral to apical (Papp B→A) at 60 min, 10 µM below 0.1 ×10⁻⁶ cm/s. For the same compound, the Permeability classification result in data set [3] is on record as “Low/—”.
`Clc1ccc(-c2cc(CNc3cccc4cccnc34)on2)c(Cl)c1` [Compound 8d, N-((3-(2,4-Dichlorophenyl)isoxazol-5-yl)methyl)quinolin-8-amine]: in data set [1], the “% LBF predicted” value was 51 % LBF. Moreover, in data set [2], the Papp A→B at 60 min, 10 µM is below 0.1 ×10⁻⁶ cm/s and the Papp B→A at 60 min, 10 µM was below 0.1 ×10⁻⁶ cm/s. Further, the Permeability classification result in data set [3] is reported as “Low/—”.
`N#Cc1ccc(-c2cc(CNc3cccc4cccnc34)on2)cc1` [Compound 8e, 4-(5-((Quinolin-8-ylamino)methyl)isoxazol-3-yl)benzonitrile]: the “% LBF predicted” value in data set [1] is recorded as 55 % LBF. Also, in data set [2], the Papp A→B at 60 min, 10 µM is 3.6 ×10⁻⁶ cm/s; the basolateral-to-apical permeability (Papp B→A) at 60 min, 10 µM worked out at 3.1 ×10⁻⁶ cm/s; the efflux ratio at 60 min, 10 µM was 0.9. In data set [3], the Efflux classification entry is listed as “low” and the Permeability classification result is given as “Moderate”.
`N/C(=N\O)c1ccc(-c2cc(CNc3cccc4cccnc34)on2)cc1` [Compound 8f, (Z)-N′-hydroxy-4-(5-((quinolin-8-ylamino)methyl)isoxazol-3-yl)benzimidamide]: the “% LBF predicted” value in data set [1] was 53 % LBF. Besides, in data set [2], the Papp A→B at 60 min, 10 µM is 15 ×10⁻⁶ cm/s; the Papp B→A at 60 min, 10 µM worked out at 13.7 ×10⁻⁶ cm/s; the apparent permeability coefficient (Papp) at 60 min, 10 µM is above 10 ×10⁻⁶ cm/s; the efflux ratio at 60 min, 10 µM came out at 0.9. In addition, in data set [3], the Efflux classification entry was “low” and the Permeability classification entry is listed as “High”. Moreover, the IC50 in data set [4] (Homo sapiens, read-out: IC50 values against DND-41, HL-60, Z-138 and Capan-1) lay in the range of 2.1 to 4.7 µM.
On to `CCCCN(CCCC)C(=O)c1cc(C)n(-c2ccccc2C(=O)N2Cc3ccccc3C[C@H]2CN)n1` [Compound J1Q, (S)-1-(2-(3-(aminomethyl)-1,2,3,4-tetrahydroisoquinoline-2-carbonyl)phenyl)-N,N-dibutyl-5-methyl-1H-pyrazole-3-carboxamide], for which the IC50 in data set [5] is 1.3 µM.
